Reference: ChEMBL document CHEMBL3526004, “Interaction of silymarin flavonolignans with organic anion-transporting polypeptides” (Drug Metab Dispos, 2013)

Key:
[1] = biological target: T1, Solute carrier organic anion transporter family member 1B1 (Homo sapiens, UniProt Q9Y6L6); assay: Inhibition of OATP1B1 (unknown origin) expressed in HEK293 cells assessed as reduction of [3H]estradiol-17beta-glucuronide uptake at 10 uM after 3 mins by beta-counting; assay type: ADME, cell-based; details: hek293, 0.05 h
T1 sequence (Q9Y6L6 whole entry): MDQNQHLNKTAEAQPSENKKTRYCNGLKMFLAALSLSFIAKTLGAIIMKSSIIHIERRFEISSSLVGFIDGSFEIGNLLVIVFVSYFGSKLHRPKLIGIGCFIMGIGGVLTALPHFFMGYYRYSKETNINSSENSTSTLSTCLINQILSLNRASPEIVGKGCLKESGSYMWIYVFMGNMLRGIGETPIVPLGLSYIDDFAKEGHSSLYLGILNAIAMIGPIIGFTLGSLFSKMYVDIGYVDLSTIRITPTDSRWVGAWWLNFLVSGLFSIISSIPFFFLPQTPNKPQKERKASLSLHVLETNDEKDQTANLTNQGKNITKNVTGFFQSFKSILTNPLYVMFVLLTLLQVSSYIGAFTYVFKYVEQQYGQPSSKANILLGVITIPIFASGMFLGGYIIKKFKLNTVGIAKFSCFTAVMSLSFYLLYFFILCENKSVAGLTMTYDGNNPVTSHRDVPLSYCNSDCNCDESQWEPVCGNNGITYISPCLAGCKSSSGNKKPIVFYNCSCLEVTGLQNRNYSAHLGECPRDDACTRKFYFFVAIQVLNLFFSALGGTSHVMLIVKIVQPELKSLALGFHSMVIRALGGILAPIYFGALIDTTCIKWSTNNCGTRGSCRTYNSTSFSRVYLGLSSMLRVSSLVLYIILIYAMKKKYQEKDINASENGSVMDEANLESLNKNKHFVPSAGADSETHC
How it was run: (§1)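 Confluent cells were washed in PBS, then given 1 µM [3H]-E2 17G (OATP1B1, OATP1B3 HEK293) or 1 µM [3H]-E1S (OATP2B1 MDCKII) with 10 µM compound in HBSS pH 7.4 for 3 min at 37°C. Uptake into mock or parental cells was subtracted after protein normalization. Results are % vehicle, mean ± SD of at least three experiments in triplicate.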

[2] = biological target: T2, Solute carrier organic anion transporter family member 1B3 (Homo sapiens, UniProt Q9NPD5); assay: Inhibition of OATP1B3 (unknown origin) expressed in HEK293 cells assessed as reduction of [3H]estradiol-17beta-glucuronide uptake at 10 uM after 3 mins by beta-counting; assay type: ADME, cell-based; details: hek293, 0.05 h; how it was run: as §1
T2 sequence (Q9NPD5 whole entry): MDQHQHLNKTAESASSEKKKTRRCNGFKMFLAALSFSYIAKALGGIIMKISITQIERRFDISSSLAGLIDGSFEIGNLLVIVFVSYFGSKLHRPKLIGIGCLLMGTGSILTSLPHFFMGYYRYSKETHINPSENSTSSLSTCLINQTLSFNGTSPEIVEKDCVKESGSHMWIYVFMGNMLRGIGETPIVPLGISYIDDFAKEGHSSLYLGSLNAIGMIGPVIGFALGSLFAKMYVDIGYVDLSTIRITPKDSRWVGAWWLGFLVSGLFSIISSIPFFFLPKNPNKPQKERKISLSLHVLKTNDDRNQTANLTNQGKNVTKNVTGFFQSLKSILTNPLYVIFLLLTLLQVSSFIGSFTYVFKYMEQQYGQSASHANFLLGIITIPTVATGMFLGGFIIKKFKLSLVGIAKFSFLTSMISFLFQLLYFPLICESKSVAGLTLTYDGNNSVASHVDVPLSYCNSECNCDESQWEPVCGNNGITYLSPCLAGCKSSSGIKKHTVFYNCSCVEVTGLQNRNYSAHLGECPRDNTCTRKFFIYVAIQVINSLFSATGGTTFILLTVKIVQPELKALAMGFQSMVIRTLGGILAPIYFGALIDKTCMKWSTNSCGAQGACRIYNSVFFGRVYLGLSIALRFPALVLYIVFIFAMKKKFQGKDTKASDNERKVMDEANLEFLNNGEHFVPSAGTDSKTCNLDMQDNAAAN

[3] = biological target: T3, Solute carrier organic anion transporter family member 2B1 (Homo sapiens, UniProt O94956); assay: Inhibition of OATP2B1 (unknown origin) expressed in MDCK2 cells assessed as reduction of [3H]estrone-3-sulfate uptake at 10 uM after 3 mins by beta-counting; assay type: ADME, cell-based; details: mdck-ii, 0.05 h; how it was run: as §1
T3 sequence (O94956 whole entry): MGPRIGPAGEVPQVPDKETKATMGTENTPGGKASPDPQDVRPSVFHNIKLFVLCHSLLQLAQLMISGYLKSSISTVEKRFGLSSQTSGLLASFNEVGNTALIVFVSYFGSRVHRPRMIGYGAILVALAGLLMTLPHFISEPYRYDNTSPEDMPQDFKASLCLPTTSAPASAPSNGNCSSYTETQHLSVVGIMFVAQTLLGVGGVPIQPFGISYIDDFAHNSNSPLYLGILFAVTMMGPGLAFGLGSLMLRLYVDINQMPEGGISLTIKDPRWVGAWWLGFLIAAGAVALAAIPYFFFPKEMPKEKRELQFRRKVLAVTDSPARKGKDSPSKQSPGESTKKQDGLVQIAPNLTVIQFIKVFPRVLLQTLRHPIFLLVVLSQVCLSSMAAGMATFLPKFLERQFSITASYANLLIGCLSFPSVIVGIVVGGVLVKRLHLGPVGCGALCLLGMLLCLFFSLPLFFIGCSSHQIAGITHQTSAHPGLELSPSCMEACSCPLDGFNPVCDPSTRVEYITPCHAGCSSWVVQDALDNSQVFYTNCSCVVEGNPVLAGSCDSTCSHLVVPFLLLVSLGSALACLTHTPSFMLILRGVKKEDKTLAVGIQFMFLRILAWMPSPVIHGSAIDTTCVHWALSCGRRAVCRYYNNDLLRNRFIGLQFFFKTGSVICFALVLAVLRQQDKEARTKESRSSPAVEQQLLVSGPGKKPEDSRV

[4] = Ratio of fCmax in portal vein of patient with chronic noncirrhotic HCV infection at 140 mg to IC50 for OATP1B3 (unknown origin) expressed in HEK293 cells; parameters: species or system Homo sapiens
[5] = Inhibition of OATP-mediated [3H]rosuvastatin uptake in sandwich-cultured human hepatocytes at 100 uM after 8 days by beta-counting; assay type: ADME, cell-based, Hepatocyte
How it was run: (§2)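 Hepatocytes were overlaid with Matrigel (0.25 mg/ml) on day 1 and cultured to day 8 in ITS/0.1 µM dexamethasone medium, changed daily. Uptake of [3H]-E2 17G (1 µM, 1 min) or [3H]-rosuvastatin (0.5 µM, 1.5 min) was run at 37°C in HBSS with compound or vehicle. The BSP (100 µM) accumulation was subtracted, and the OATP-mediated uptake was expressed as % vehicle, normalized to BCA protein and corrected with cell-free wells.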

[6] = biological target: T1, Solute carrier organic anion transporter family member 1B1; assay: Inhibition of OATP1B1 (unknown origin) expressed in HEK293 cells assessed as reduction of [3H]estradiol-17beta-glucuronide uptake after 3 mins by beta-counting; assay type: ADME, cell-based
How it was run: (§3)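 Transfected HEK293 (G418) or MDCKII (hygromycin B) cells were co-incubated with 0-100 µM compound and [3H]-E2 17G (1 µM, 0.25 µCi/ml; OATP1B1, OATP1B3) or [3H]-E1S (1 µM; OATP2B1) in HBSS pH 7.4, 3 min at 37°C. OATP-negative uptake was subtracted, and results expressed as % vehicle. Two experiments were run in duplicate. IC50 came from non-linear dose-response fits.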

[7] = Ratio of fCmax in portal vein of patient with chronic noncirrhotic HCV infection at 700 mg to IC50 for OATP2B1 (unknown origin) expressed in HEK293 cells; parameters: species or system Homo sapiens
[8] = biological target: T1, Solute carrier organic anion transporter family member 1B1; assay: Inhibition of OATP1B1 (unknown origin) expressed in HEK293 cells assessed as reduction of [3H]estradiol-17beta-glucuronide uptake after 3 mins by beta-counting in presence of OATP inhibitor BSP; assay type: ADME, cell-based; details: hek293, 0.05 h
Plasma = assay: Plasma concentration in patient with chronic noncirrhotic HCV at 420 to 700 mg administered 3 times per day; assay type: ADME, cell-free; details: human
[9] = Ratio of fCmax in portal vein of patient with chronic noncirrhotic HCV infection at 700 mg to IC50 for OATP1B3 (unknown origin) expressed in HEK293 cells; parameters: species or system Homo sapiens
[10] = Cmax in patient with chronic noncirrhotic HCV infection at 700 mg; assay type: ADME, organism-based; parameters: dose 700 mg; details: human, in vivo
[11] = Cmax at steady state in patient with chronic HCV infection at 140 mg administered 3 times per day; assay type: ADME, organism-based; parameters: dose 140 mg; details: human, in vivo
[12] = biological target: T2, Solute carrier organic anion transporter family member 1B3; assay: Inhibition of OATP1B3 (unknown origin) expressed in HEK293 cells assessed as reduction of [3H]estradiol-17beta-glucuronide uptake after 3 mins by beta-counting in presence of OATP inhibitor BSP; assay type: ADME, cell-based; details: hek293, 0.05 h
[13] = fCmax in portal vein of patient with chronic noncirrhotic HCV infection at 140 mg; assay type: ADME; details: human
[14] = Inhibition of OATP-mediated [3H]rosuvastatin uptake in sandwich-cultured human hepatocytes at 100 uM after 1 day by beta-counting; assay type: ADME, cell-based, Hepatocyte
How it was run: (§4)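 Day-1 human hepatocytes (seeded 350,000 cells/well, medium changed after 1 h) rinsed in HBSS at 37°C. Co-incubated with [3H]-E2 17G (1 µM, 1 min) or [3H]-rosuvastatin (0.5 µM, 1.5 min) plus compound or vehicle. Cells were washed in ice-cold HBSS, lysed in 0.5% Triton X-100, and counted by scintillation. Non-OATP accumulation (100 µM BSP) was subtracted. Results are % vehicle, protein-normalized, as mean ± SEM of three experiments in triplicate.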

[15] = Residual OATP-mediated [3H]estradiol-17beta-glucuronide uptake in sandwich-cultured human hepatocytes at 100 uM after 8 days by beta-counting
[16] = biological target: T3, Solute carrier organic anion transporter family member 2B1; assay: Inhibition of OATP2B1 (unknown origin) expressed in MDCK2 cells assessed as reduction of [3H]estrone-3-sulfate uptake after 3 mins by beta-counting in presence of OATP inhibitor BSP; assay type: ADME, cell-based; details: mdck-ii, 0.05 h
[17] = fCmax in portal vein of patient with chronic noncirrhotic HCV infection at 700 mg; assay type: ADME; details: human
[18] = biological target: T3, Solute carrier organic anion transporter family member 2B1; assay: Inhibition of OATP2B1 (unknown origin) expressed in MDCK2 cells assessed as reduction of [3H]estrone-3-sulfate uptake after 3 mins by beta-counting; assay type: ADME, cell-based, MDCK-II; how it was run: as §3
[19] = Cmax in patient with chronic noncirrhotic HCV infection at 140 mg; assay type: ADME, organism-based; parameters: dose 140 mg; details: human, in vivo
[20] = Protein binding in rat; assay type: ADME, organism-based; details: in vivo, read-out: PB (converted)
[21] = Inhibition of OATP-mediated [3H]estradiol-17beta-glucuronide uptake in sandwich-cultured human hepatocytes at 100 uM after 1 day by beta-counting; assay type: ADME, cell-based, Hepatocyte; how it was run: as §4
[22] = biological target: T2, Solute carrier organic anion transporter family member 1B3; assay: Inhibition of OATP1B3 (unknown origin) expressed in HEK293 cells assessed as reduction of [3H]estradiol-17beta-glucuronide uptake after 3 mins by beta-counting; assay type: ADME, cell-based; how it was run: as §3
[23] = Ratio of fCmax in portal vein of patient with chronic noncirrhotic HCV infection at 140 mg to IC50 for OATP2B1 (unknown origin) expressed in HEK293 cells; parameters: species or system Homo sapiens
[24] = Ratio of fCmax in portal vein of patient with chronic noncirrhotic HCV infection at 700 mg to IC50 for OATP1B1 (unknown origin) expressed in HEK293 cells; parameters: species or system Homo sapiens
[25] = Ratio of fCmax in portal vein of patient with chronic noncirrhotic HCV infection at 140 mg to IC50 for OATP1B1 (unknown origin) expressed in HEK293 cells; parameters: species or system Homo sapiens
[26] = Unbound fraction in human plasma; assay type: ADME, cell-free
[27] = Inhibition of OATP-mediated [3H]estradiol-17beta-glucuronide uptake in sandwich-cultured human hepatocytes at 100 uM after 8 days by beta-counting; assay type: ADME, cell-based, Hepatocyte; how it was run: as §2

SMILES | inhibition (INH) [1] | inhibition (INH) [2] | inhibition (INH) [3] | Ratio [4] | inhibition (INH) [5] | IC50 [6] [µM] | Ratio [7] | inhibition (INH) [8] | Ratio [9] | Cmax [10] [ng/mL] | Cmax [11] [nM] | inhibition (INH) [12] | fCmax [13] [µM] | inhibition (INH) [14] | inhibition (INH) [16] | fCmax [17] [µM] | IC50 [18] [µM] | Cmax [19] [ng/mL] | fraction unbound [20] | inhibition (INH) [21] | other results
COc1cc([C@@H]2[C@H]3CO[C@@]4(O)C(=O)[C@@H]2C=C([C@H]2Oc5cc(O)cc(O)c5C(=O)[C@@H]2O)[C@@H]34)ccc1O [SILIDIANIN] | Active | Active | Active |  |  |  |  |  |  |  |  |  |  |  |  |  |  |  |  |  | 
COc1cc([C@H]2Oc3cc([C@H]4Oc5cc(O)cc(O)c5C(=O)[C@@H]4O)ccc3O[C@@H]2CO)ccc1O [SILYBIN A] | Active | Active | Active | 0.01 | Active | 9.7 | 0.05 | Not Active | 0.08 | 580 | 80 | Not Active | 0.04 | Active | Not Active | 0.22 | 4.5 | 40 | 0.3 | Active | concentration (Plasma): 4200 nM; residual activity [15]: 58%; IC50 [22]: 2.7 µM; Ratio [23]: 0.01; Ratio [24]: 0.02; Ratio [25]: 0.004; fraction unbound [26]: 0.05
COc1cc([C@@H]2Oc3cc([C@H]4Oc5cc(O)cc(O)c5C(=O)[C@@H]4O)ccc3O[C@H]2CO)ccc1O [SILYBIN B] | Active |  | Active | 0.03 | Active | 8.5 | 0.88 | Not Active | 0.14 | 220 | 16 | Not Active | 0.13 | Active | Not Active | 0.7 | 0.8 | 8 | 0.3 | Active | inhibition (INH) [27]: Active; IC50 [22]: 5 µM; Ratio [23]: 0.16; Ratio [24]: 0.08; Ratio [25]: 0.02; fraction unbound [26]: 0.05
